SMILES strings stand for the structures.

Consider four compounds from paper PMC4140444 (Drug Design, Development and Therapy, 2014).

The subject of series [1] is human breast cancer MCF-7 cell line. To be noted: cited from earlier work.
Series [2] can be described thus: Cytotoxicity, MTT assay on normal embryonic lung cells. The series is classed as cell-based. To be noted: human, MRC-5 normal embryonic lung cells. The procedure, abridged:
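MRC-5 cells grown in DMEM with 10% fetal bovine serum and 100 U/mL penicillin–streptomycin, seeded at 5×10³–2×10⁴ cells/well, then held 24 h at 37°C in 5% CO2. Serial dilutions of test compound added in an equal volume of medium, with doxorubicin (positive) and DMSO (negative) controls, for 48 h. MTT applied for 2–4 h; formazan dissolved in DMSO with sonication; read at 550 nm against a 650 nm reference. IC50 is the concentration giving 50% growth inhibition versus the DMSO control.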

Series [3] concerns the target T1, CYP19 (a recombinant human aromatase) (Homo sapiens, UniProt P11511).
T1 sequence (P11511 1-503): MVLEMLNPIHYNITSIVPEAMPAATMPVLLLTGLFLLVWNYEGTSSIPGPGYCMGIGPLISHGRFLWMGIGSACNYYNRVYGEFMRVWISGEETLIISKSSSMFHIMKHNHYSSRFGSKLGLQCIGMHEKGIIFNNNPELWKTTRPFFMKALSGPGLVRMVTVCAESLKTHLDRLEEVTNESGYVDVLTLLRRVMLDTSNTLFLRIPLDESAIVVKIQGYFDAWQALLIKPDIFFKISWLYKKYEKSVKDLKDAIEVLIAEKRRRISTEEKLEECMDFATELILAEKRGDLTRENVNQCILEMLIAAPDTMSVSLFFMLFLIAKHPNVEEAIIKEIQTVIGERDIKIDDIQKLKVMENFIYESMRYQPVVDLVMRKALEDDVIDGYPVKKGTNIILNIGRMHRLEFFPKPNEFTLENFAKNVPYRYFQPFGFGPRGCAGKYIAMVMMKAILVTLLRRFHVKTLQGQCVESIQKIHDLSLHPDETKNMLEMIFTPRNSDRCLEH
Briefly: Aromatase inhibition assay. The class given is biochemical. To be noted: screened at 12.5 μM.

The IC50 is the concentration at which inhibition is half-maximal. Low readings indicate inhibition by little substance, high ones a need for much substance. On to `Oc1cccc2cccnc12` [Compound 1, 8-hydroxyquinoline], for which the “Cytotoxic activity against MCF-7” value in series [1] was “substantial cytotoxic activity”. This compound had an IC50 at 48 h in series [2] of 6.27 ± 0.58 µM. Besides, the “Aromatase inhibitory activity (IC50 column, activity class)” value (shortened to “Aromatase inhibitory activity”) in series [3] is on record as “Inactive ^b”.

`O=c1[nH]cc(I)c(=O)[nH]1` [Compound 3, 5-iodouracil] showed an IC50 at 48 h in series [2] above 50 µg/mL. In series [3], the “Aromatase inhibitory activity” value is reported as “Inactive ^b”.

`O=c1[nH]cc([N+](=O)[O-])c(=O)[nH]1` [Compound 2, 5-nitrouracil] returned an IC50 at 48 h in series [2] above 50 µg/mL. The “Aromatase inhibitory activity” value in series [3] is reported as “Inactive ^b”.

In the case of `COc1cccc2c1C(=O)c1c(O)c3c(c(O)c1C2=O)C[C@@](O)(C(=O)CO)C[C@@H]3O[C@H]1C[C@H](N)[C@H](O)[C@H](C)O1` [Doxorubicin], the IC50 at 48 h in series [2] was above 50 µg/mL.
